According to ChEMBL document CHEMBL4138215, “Discovery of caffeic acid phenethyl ester derivatives as novel myeloid differentiation protein 2 inhibitors for treatment of acute lung injury” (Eur J Med Chem, 2018):
Calls of active or inactive are those of the source. The calls are words filed in the database; no cut-off is given here.

Legend:
Peritoneal macrophage [1] = assay: Anti-inflammatory activity in ICR mouse peritoneal macrophages assessed inhibition of LPS-induced TNF-alpha production at 10 uM preincubated for 30 to 60 mins followed by LPS stimulation measured after 24 hrs by ELISA; format: functional, cell-based
How it was run: (§1)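 Primary peritoneal macrophages from thioglycollate-elicited ICR mice (3 mL i.p.), collected by PBS lavage and cultured in RPMI-1640 at 37 °C, 5% CO2. Plated at 4*10⁵ cells/well and grown 24 h. Pretreated with compound (30–60 min; screen at 10, dose-response 0.5–10), then LPS for 24 h. TNF-α in the conditioned medium measured by ELISA and expressed relative to LPS alone; DMSO as vehicle.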

Mus musculus [2] = assay: Anti-inflammatory activity in LPS-induced C57BL/6 mouse model of acute lung injury assessed as inhibition of myeloperoxidase activity in lung tissue at 15 mg/kg, ip pretreated for 30 mins followed by LPS challenge measured after 6 hrs by H2O2 substrate based assay; format: functional, organism-based; conditions: C57/BL6
How it was run: (§2)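 Male C57BL/6 mice (n = 7) received 15 mg/kg i.p. in 200 µL, or vehicle, 30 min before intratracheal LPS 5 mg/kg; euthanized at 6 h. Total BALF cells counted as counts/ml. Lung MPO activity determined from absorbance change at 460 nm after a 30 min reaction and reported as U/g.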

Mus musculus [3] = assay: Anti-inflammatory activity in LPS-induced C57BL/6 mouse model of acute lung injury assessed as decrease in interstitial edema in lung tissue at 15 mg/kg, ip pretreated for 30 mins followed by LPS challenge measured after 6 hrs by hematoxylin and eosin staining-based light microscopic analysis; format: functional, organism-based; conditions: C57/BL6
Mus musculus [4] = assay: Anti-inflammatory activity in LPS-induced C57BL/6 mouse model of acute lung injury assessed as inhibition of total cell count in BALF at 15 mg/kg, ip pretreated for 30 mins followed by LPS challenge measured after 6 hrs; format: functional, organism-based; conditions: C57/BL6; how it was run: as §2
Mus musculus [5] = assay: Anti-inflammatory activity in LPS-induced C57BL/6 mouse model of acute lung injury assessed as decrease in inflammatory infiltration in lung tissue at 15 mg/kg, ip pretreated for 30 mins followed by LPS challenge measured after 6 hrs by hematoxylin and eosin staining-based light microscopic analysis; format: functional, organism-based; conditions: C57/BL6
Peritoneal macrophage [6] = assay: Anti-inflammatory activity in ICR mouse peritoneal macrophages assessed inhibition of LPS-induced TNF-alpha production at 10 uM preincubated for 30 to 60 mins followed by LPS stimulation measured after 24 hrs by ELISA relative to control; format: functional; how it was run: as §1
Mus musculus [7] = assay: Anti-inflammatory activity in LPS-induced C57BL/6 mouse model of acute lung injury assessed as inhibition of IL-6 levels in BALF at 20 mg/kg, ip pretreated for 30 mins followed by LPS challenge measured after 6 hrs by ELISA; format: functional, organism-based; conditions: C57/BL6
How it was run: (§3)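 ALI model in male C57BL/6 mice: i.p. pretreatment 30 min before intratracheal LPS (5 mg/kg), euthanasia at 6 h. BALF spun at 1000 rpm for 10 min and the supernatant kept; plasma also collected. IL-6 and TNF-α measured by ELISA as pg/ml, mean ± SEM, n = 7.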

Mus musculus [8] = assay: Anti-inflammatory activity in LPS-induced C57BL/6 mouse model of acute lung injury assessed as inhibition of IL-6 levels in plasma at 20 mg/kg, ip pretreated for 30 mins followed by LPS challenge measured after 6 hrs by ELISA; format: functional, organism-based; conditions: C57/BL6; how it was run: as §3
[9] = target: Toll-like receptor 4 (Homo sapiens) (UniProt O00206); assay: Binding affinity to TLR4 (unknown origin) by SPR analysis
Sequence of Toll-like receptor 4 (Homo sapiens) (O00206 whole entry): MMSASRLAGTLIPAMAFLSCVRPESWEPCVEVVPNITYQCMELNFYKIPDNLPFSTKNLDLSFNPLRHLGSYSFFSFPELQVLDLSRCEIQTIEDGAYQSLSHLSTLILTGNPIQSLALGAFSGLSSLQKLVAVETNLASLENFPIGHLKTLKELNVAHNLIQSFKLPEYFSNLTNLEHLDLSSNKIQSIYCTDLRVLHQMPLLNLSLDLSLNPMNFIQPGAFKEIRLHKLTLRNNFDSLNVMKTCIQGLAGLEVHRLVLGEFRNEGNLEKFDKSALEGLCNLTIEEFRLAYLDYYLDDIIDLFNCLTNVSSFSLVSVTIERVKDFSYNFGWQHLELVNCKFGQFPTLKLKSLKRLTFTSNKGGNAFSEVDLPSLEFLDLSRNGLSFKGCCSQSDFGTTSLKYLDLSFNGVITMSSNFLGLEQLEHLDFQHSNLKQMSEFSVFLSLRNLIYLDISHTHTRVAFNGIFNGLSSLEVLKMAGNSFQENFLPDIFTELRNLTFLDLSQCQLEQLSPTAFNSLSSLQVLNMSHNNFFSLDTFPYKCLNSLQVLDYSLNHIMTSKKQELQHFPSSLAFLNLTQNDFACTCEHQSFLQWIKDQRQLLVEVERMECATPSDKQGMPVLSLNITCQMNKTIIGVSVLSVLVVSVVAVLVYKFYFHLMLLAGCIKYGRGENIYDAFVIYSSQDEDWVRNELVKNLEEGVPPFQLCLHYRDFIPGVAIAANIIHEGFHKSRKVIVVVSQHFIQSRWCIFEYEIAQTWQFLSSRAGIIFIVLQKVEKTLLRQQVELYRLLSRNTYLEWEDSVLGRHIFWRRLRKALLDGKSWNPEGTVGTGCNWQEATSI
How it was run: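 SPR: TLR4 protein in acetate buffer immobilized after activation with 40 mM EDC/10 mM sNHS. Compound dilutions in PBS with 0.1% SDS, 0.05% Tween-20 and 5% DMSO; first channel used as reference. Association 120 s, dissociation 120 s, 25 °C; KD derived from binding kinetics.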

Mus musculus [10] = assay: Anti-inflammatory activity in LPS-induced C57BL/6 mouse model of acute lung injury assessed as decrease in CD68 production in lung tissue at 15 mg/kg, ip pretreated for 30 mins followed by LPS challenge measured after 6 hrs by immumohistochemical staining-based light microscopic analysis; format: functional, organism-based; conditions: C57/BL6
How it was run: (§4)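 Male C57BL/6 mice, 18–22 g, n = 7 per group. Compound given i.p. 15 mg/kg in 200 µL, or vehicle, 30 min before intratracheal LPS 5 mg/kg; killed 6 h later. Paraffin lung sections, 5 µm, treated with H2O2, blocked in 5% BSA, then primary anti-CD68 or anti-TNF-α overnight at 4 °C. HRP secondary 2 h at 37 °C, DAB stain, light microscopy at 200×.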

Mus musculus [11] = assay: Anti-inflammatory activity in LPS-induced C57BL/6 mouse model of acute lung injury assessed as inhibition of TNF-alpha levels in plasma at 20 mg/kg, ip pretreated for 30 mins followed by LPS challenge measured after 6 hrs by ELISA; format: functional, organism-based; conditions: C57/BL6; how it was run: as §3
Mus musculus [12] = assay: Anti-inflammatory activity in LPS-induced C57BL/6 mouse model of acute lung injury assessed as inhibition of TNF-alpha levels in BALF at 20 mg/kg, ip pretreated for 30 mins followed by LPS challenge measured after 6 hrs by ELISA; format: functional, organism-based; conditions: C57/BL6; how it was run: as §3
Mus musculus [13] = assay: Anti-inflammatory activity in LPS-induced C57BL/6 mouse model of acute lung injury assessed as decrease in TNF-alpha production in lung tissue at 15 mg/kg, ip pretreated for 30 mins followed by LPS challenge measured after 6 hrs by immumohistochemical staining-based light microscopic analysis; format: functional, organism-based; conditions: C57/BL6; how it was run: as §4
Mus musculus [14] = assay: Anti-inflammatory activity in LPS-induced C57BL/6 mouse model of acute lung injury assessed as inhibition of TNF-alpha mRNA levels in lung tissue at 20 mg/kg, ip pretreated for 30 mins followed by LPS challenge measured after 6 hrs by RT-PCR analysis; format: functional, organism-based; conditions: C57/BL6
How it was run: (§5)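 Male C57BL/6 mice given i.p. pretreatment 30 min before intratracheal LPS 5 mg/kg, lungs taken at 6 h. IL-6 and TNF-α mRNA in lung tissue normalized to β-actin and expressed relative to the LPS group.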

Mus musculus [15] = assay: Anti-inflammatory activity in LPS-induced C57BL/6 mouse model of acute lung injury assessed as decrease in pulmonary congestion in lung tissue at 15 mg/kg, ip pretreated for 30 mins followed by LPS challenge measured after 6 hrs by hematoxylin and eosin staining-based light microscopic analysis; format: functional, organism-based; conditions: C57/BL6
Mus musculus [16] = assay: Anti-inflammatory activity in LPS-induced C57BL/6 mouse model of acute lung injury assessed as decrease in lung tissue destruction at 15 mg/kg, ip pretreated for 30 mins followed by LPS challenge measured after 6 hrs by hematoxylin and eosin staining-based light microscopic analysis; format: functional, organism-based; conditions: C57/BL6
Mus musculus [17] = assay: Anti-inflammatory activity in LPS-induced C57BL/6 mouse model of acute lung injury assessed as inhibition of IL-6 mRNA levels in lung tissue at 20 mg/kg, ip pretreated for 30 mins followed by LPS challenge measured after 6 hrs by RT-PCR analysis; format: functional, organism-based; conditions: C57/BL6; how it was run: as §5
Peritoneal macrophage [18] = assay: Anti-inflammatory activity in ICR mouse peritoneal macrophages assessed inhibition of LPS-induced TNF-alpha production preincubated for 30 to 60 mins followed by LPS stimulation measured after 24 hrs by ELISA; format: functional, cell-based; how it was run: as §1
Mus musculus [19] = assay: Anti-inflammatory activity in LPS-induced C57BL/6 mouse model of acute lung injury assessed as decrease in thicken alveolar septa at 15 mg/kg, ip pretreated for 30 mins followed by LPS challenge measured after 6 hrs by hematoxylin and eosin staining-based light microscopic analysis; format: functional, organism-based; conditions: C57/BL6

Structure (SMILES) | inhibition (Peritoneal macrophage [1]) | also measured
O=C(/C=C/c1ccc(C(F)(F)F)cc1)NCCc1ccccc1 | inactive | –
Cc1ncsc1/C=C/C(=O)NCCc1ccc(O)c(O)c1 | Active | –
Cc1ncsc1/C=C/C(=O)N[C@@H](Cc1ccccc1)C(=O)O | inactive | –
Cc1ccc(/C=C/C(=O)NCCc2ccccc2)s1 | Active | –
COc1cc(/C=C/C(=O)NCCc2ccccc2)ccc1OCc1ccccc1 | Active | –
O=C(/C=C/c1ccc(N2CCOCC2)cc1)NCCc1ccccc1 | Active | –
COc1ccc(/C=C/C(=O)NCCc2ccccc2)cc1 | Active | –
O=C(/C=C/c1ccc([N+](=O)[O-])cc1)NCCc1ccccc1 | inactive | –
CCCCCCCCCCNC(=O)/C=C/c1scnc1C | inactive | –
Cc1ncsc1/C=C/C(=O)NCCCCc1ccccc1 | inactive | –
COc1cc(OC)c(OC)cc1/C=C/C(=O)NCCc1ccccc1 | inactive | –
Cc1ncsc1/C=C/C(=O)N[C@@H](Cc1ccc(O)cc1)C(=O)OC(C)(C)C | – | inhibition (Mus musculus [2]): Active; Activity (Mus musculus [3]): Active; inhibition (Mus musculus [4]): Active; Activity (Mus musculus [5]): Active; inhibition at 10 µM (Peritoneal macrophage [6]): 82.6%; inhibition (Mus musculus [7]): Active; inhibition (Mus musculus [8]): Active; Activity [9]: inactive; Activity (Mus musculus [10]): Active; inhibition (Mus musculus [11]): Active; inhibition (Mus musculus [12]): Active; Activity (Mus musculus [13]): Active; inhibition (Mus musculus [14]): Active; Activity (Mus musculus [15]): Active; Activity (Mus musculus [16]): Active; inhibition (Mus musculus [17]): Active; IC50 (Peritoneal macrophage [18]): 2.05 µM; inhibition (Peritoneal macrophage [18]): Dose-dependent effect; Activity (Mus musculus [19]): Active
COc1ccc(/C=C/C(=O)NCCc2ccccc2)cc1OCc1ccc(C)cc1 | inactive | –
Cc1ncsc1/C=C(\C#N)C(=O)NCCc1ccccc1 | Active | –
Cc1ncsc1/C=C/C(=O)N[C@@H](Cc1ccc(O)cc1)C(=O)O | inactive | –
COc1ccc(/C=C/C(=O)NCCc2ccccc2)cc1O | Active | –
O=C(/C=C/c1ccc(O)cc1)NCCc1ccccc1 | Active | –
Cc1ncsc1/C=C/C(=O)N[C@@H](Cc1ccccc1)C(=O)OC(C)(C)C | – | inhibition at 10 µM (Peritoneal macrophage [6]): 68.7%
CCCCCCCCCNC(=O)/C=C/c1scnc1C | inactive | –
CCOC(=O)[C@H](Cc1ccc(O)cc1)NC(=O)/C=C/c1scnc1C | – | inhibition at 10 µM (Peritoneal macrophage [6]): 79.4%; IC50 (Peritoneal macrophage [18]): 3.19 µM; inhibition (Peritoneal macrophage [18]): Dose-dependent effect
COc1cc(OC)c(/C=C/C(=O)NCCc2ccccc2)c(OC)c1 | inactive | –
Cc1ncsc1/C=C/C(=O)NCCc1ccc(O)cc1 | Active | –

Structure (SMILES) | inhibition (Peritoneal macrophage [1]) | also measured
COc1cc(/C=C/C(=O)NCCc2ccccc2)ccc1O | Active | –
CCCCCCCCNC(=O)/C=C/c1scnc1C | inactive | –
COc1ccc(/C=C/C(=O)NCCc2ccccc2)c(OC)c1OC | inactive | –
Cc1ncsc1/C=C/C(=O)NCCCc1ccccc1 | inactive | –
COc1ccc(/C=C/C(=O)NCCc2ccccc2)cc1OC | Active | –
O=C(/C=C/c1cccnc1)NCCc1ccccc1 | Active | –
Cc1ccc(/C=C/C(=O)NCCc2ccccc2)o1 | Active | –
C=CCOc1ccc(/C=C/C(=O)NCCc2ccccc2)cc1 | Active | –
COc1ccc(/C=C/C(=O)NCCc2ccccc2)cc1OCc1ccccc1 | inactive | –
COc1cccc(/C=C/C(=O)NCCc2ccccc2)c1OC | inactive | –
Cc1ncsc1/C=C/C(=O)NCCc1cc2ccccc2[nH]1 | inactive | –
O=C(/C=C/c1ccc(O)c(O)c1)OCCc1ccccc1 [CAFFEIC ACID PHENETHYL ESTER] | – | inhibition (Mus musculus [2]): Active; inhibition (Mus musculus [4]): Active; inhibition (Mus musculus [7]): Active; inhibition (Mus musculus [8]): Active; inhibition (Mus musculus [11]): Active; inhibition (Mus musculus [12]): Active; IC50 (Peritoneal macrophage [18]): 4.31 µM
COc1cc(/C=C/C(=O)NCCc2ccccc2)cc(Br)c1O | Active | –
COc1cc(/C=C/C(=O)NCCc2ccccc2)cc(OC)c1OC | Active | –
CCCCCCCNC(=O)/C=C/c1scnc1C | inactive | –
COc1ccc2cc(CCNC(=O)/C=C/c3scnc3C)[nH]c2c1 | inactive | –
COc1cc(/C=C/C(=O)NCCc2ccccc2)ccc1OCc1ccc(C)cc1 | Active | –
COc1cc(COc2cc(/C=C/C(=O)NCCc3ccccc3)ccc2OC)cc(OC)c1 | inactive | –
O=C(/C=C/c1ccc2c(c1)OCO2)NCCc1ccccc1 | Active | –
Cc1ncsc1/C=C/C(=O)NCCc1ccccc1 | – | inhibition at 10 µM (Peritoneal macrophage [6]): 67.3%
Cc1ncsc1/C=C/C(=O)N1CCC(c2ccccc2)CC1 | inactive | –
